Source: ChEMBL document CHEMBL3407360, “Proteasome inhibitors with pyrazole scaffolds from structure-based virtual screening” (J Med Chem, 2015)
Active and inactive are the calls of the source. The calls are words filed in the database; no cut-off is given here.

Legend:
Homo sapiens [1] = species on record: Homo sapiens; assay: Inhibition of human 20S proteasome beta1i chymotrypsin-like activity using Ac-PAL-AMC as substrate preincubated for 30 mins before substrate addition measured over 90 mins by fluorescence assay
Outline: (§1)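 Purified human 20S proteasome (CP or IP, 0.5 µg/mL) was preincubated with compound for 30 min at room temperature in 20 mM Tris-HCl, 0.5 mM EDTA, 0.035% SDS. Substrates were Ac-nLPnLD-AMC 100 µM for β1, Ac-PAL-AMC 100 µM for β1i, and Boc-LRR-AMC 200 µM for β2/β2i. AMC release was followed 90 min at room temperature, ex 360/em 460 nm.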

[2] = molecular target: T1, Proteasome component C5 (Homo sapiens) (UniProt P20618); assay: Inhibition of human 20S proteasome beta1 caspase-like activity using Ac-nLPnLD-AMC as substrate preincubated for 30 mins before substrate addition measured over 90 mins by fluorescence assay; outline: as §1
T1 sequence (whole entry): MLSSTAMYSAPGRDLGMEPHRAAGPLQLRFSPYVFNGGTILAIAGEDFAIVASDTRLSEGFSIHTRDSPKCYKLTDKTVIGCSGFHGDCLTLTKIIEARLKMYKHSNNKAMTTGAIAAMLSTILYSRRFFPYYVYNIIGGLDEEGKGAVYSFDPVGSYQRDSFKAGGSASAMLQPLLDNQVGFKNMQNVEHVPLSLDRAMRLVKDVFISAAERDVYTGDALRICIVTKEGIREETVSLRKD

[3] = molecular target: Proteasome Macropain subunit (Homo sapiens) (UniProt P49721); assay: Inhibition of human 20S proteasome beta2 trypsin-like activity using Boc-LRR-AMC as substrate preincubated for 30 mins before substrate addition measured over 90 mins by fluorescence assay; outline: as §1
Sequence of Proteasome Macropain subunit (Homo sapiens) (P49721 whole entry): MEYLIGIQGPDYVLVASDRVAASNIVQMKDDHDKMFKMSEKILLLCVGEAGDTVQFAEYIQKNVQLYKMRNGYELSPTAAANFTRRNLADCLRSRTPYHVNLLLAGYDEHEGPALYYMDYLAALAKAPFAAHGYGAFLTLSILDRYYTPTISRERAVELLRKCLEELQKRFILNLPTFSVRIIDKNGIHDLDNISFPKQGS

Homo sapiens [4] = species on record: Homo sapiens; assay: Inhibition of human 20S proteasome beta2i trypsin-like activity using Boc-LRR-AMC as substrate preincubated for 30 mins before substrate addition measured over 90 mins by fluorescence assay; outline: as §1
NCI-H358 = assay: Cytotoxicity against human NCI-H358 cells after 72 hrs; type: functional, cell-based; settings: NCI-H358, 72 h
Outline: (§2)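 Adherent lines, growing in log phase in DMEM or RPMI 1640 with 10% FBS, were plated at 7,000–10,000 cells/well. Compound was added 24 h later at the final concentration. Viability was measured after 72 h by CellTiter Glo luminescence or CellTiter 96 Aqueous One absorbance.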

[5] = Cytotoxicity against human H23 cells after 72 hrs; type: functional, cell-based; settings: NCI-H23, 72 h; outline: as §2
RPMI-8226 [6] = assay: Inhibition of 20S proteasome chymotrypsin-like in human RPMI8226 cell extracts using Suc-LLVY-AMC as substrate preincubated at 1 to 10 uM for 30 mins before substrate addition by fluorescence assay; type: cell-free
Outline: (§3)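 Cytosolic extracts of RPMI 8226 cells served as the proteasome source in place of purified enzyme. Extracts were preincubated with compound, and hydrolysis of Suc-LLVY-AMC (CT-L), Z-LLE-AMC (C-L) or Boc-LRR-AMC (T-L) was read by AMC fluorescence at ex 360/em 460 nm.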

RPMI-8226 [7] = assay: Inhibition of 20S proteasome caspase-like in human RPMI8226 cell extracts using Z-LLE-AMC as substrate preincubated at 1 to 10 uM for 30 mins before substrate addition by fluorescence assay; type: cell-free; outline: as §3
RPMI-8226 [8] = assay: Inhibition of 20S proteasome trypsin-like in human RPMI8226 cell extracts using Boc-LRR-AMC as substrate preincubated at 1 to 10 uM for 30 mins before substrate addition by fluorescence assay; type: cell-free; outline: as §3
[9] = molecular target: T2, Proteasome Macropain subunit MB1 (Homo sapiens) (UniProt P28074); assay: Inhibition of human 20S proteasome beta5 chymotrypsin-like activity using Ac-WLA-AMC as substrate preincubated for 30 mins before substrate addition measured over 90 mins by fluorescence assay
T2 sequence (whole entry): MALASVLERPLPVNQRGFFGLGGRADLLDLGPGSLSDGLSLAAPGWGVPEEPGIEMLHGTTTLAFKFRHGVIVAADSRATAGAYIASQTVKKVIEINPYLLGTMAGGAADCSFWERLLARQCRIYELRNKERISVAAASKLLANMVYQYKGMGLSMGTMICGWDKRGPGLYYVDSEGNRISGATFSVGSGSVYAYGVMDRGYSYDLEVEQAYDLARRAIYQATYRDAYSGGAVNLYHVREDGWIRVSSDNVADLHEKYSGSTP

Homo sapiens [10] = species on record: Homo sapiens; assay: Inhibition of human 20S proteasome beta5i chymotrypsin-like activity using Ac-ANW-AMC as substrate preincubated for 30 mins before substrate addition measured over 90 mins by fluorescence assay

Question: For `Cc1ccc(OS(=O)(=O)c2cccc(C(F)(F)F)c2)c(-c2cc(-c3ccccc3)n(CCN[C@@H]3CCNC3)n2)c1`, which inhibition (Homo sapiens [1]) is on record?
Answer: Active

Question: And the inhibition [2]?
Answer: Active

Question: And the inhibition [3]?
Answer: inactive

Question: What about the inhibition (Homo sapiens [4]) of the same compound?
Answer: inactive

Question: And the IC50 (NCI-H358)?
Answer: 7 µM

Question: What about the IC50 [5] of the same compound?
Answer: 7 µM

Question: What about the inhibition (RPMI-8226 [6]) of the same compound?
Answer: Active

Question: And the inhibition (RPMI-8226 [7])?
Answer: Active

Question: What about the inhibition (RPMI-8226 [8]) of the same compound?
Answer: inactive

Question: What about the inhibition [9] of the same compound?
Answer: Active

Question: What about the inhibition (Homo sapiens [10]) of the same compound?
Answer: Active
